Data from ChEMBL document CHEMBL2021842, “COMPARE analysis of the toxicity of an iminoquinone derivative of the imidazo[5,4-f]benzimidazoles with NAD(P)H:quinone oxidoreductase 1 (NQO1) activity and computational docking of quinones as NQO1 substrates” (Bioorg Med Chem, 2012).

Key:
[1] = test system: HeLa; experiment: Cytotoxicity against human HeLa cells assessed as reduction in mean cell viability after 72 hrs by MTT assay; type: functional, cell-based
Method in brief: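 HeLa-CCL-2 cells in DMEM with 10% heat-inactivated FBS, 2 mM L-glutamine and nonessential amino acids. Plated at 1000 cells/well with 24 h adherence. Treated in ethanol (1% final) for 72 h at 37 °C under 5% CO₂, with ethanol controls. Absorbance of DMSO-dissolved formazan at 550 nm, 690 nm reference. IC₅₀ by nonlinear regression of percent viability.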

[2] = test system: SR; experiment: Growth inhibition of human SR cells assessed as cell growth at 10 uM relative to untreated control; type: functional; details: read-out: Activity
Method in brief: (§1)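 This is the first stage of the NCI DTP 60-human-tumour-cell-line screen, covering nine tissue types. Cells receive a single dose of the test compound, and the output is reported as mean growth %.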

[3] = test system: HCT-116; experiment: Growth inhibition of human HCT116 cells assessed as cell growth at 10 uM relative to untreated control; type: functional; details: read-out: Activity
Method in brief: (§2)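 NCI DTP 60-cell-line screen, first stage: a single 10 µM dose of compound given to the human tumour panel. Result reported as percent growth relative to control, on a mean growth graph.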

[4] = test system: 786-0; experiment: Growth inhibition of human 786-0 cells assessed as cell growth at 10 uM relative to untreated control; type: functional; details: read-out: Activity; method in brief: as §2
[5] = test system: OVCAR-4; experiment: Growth inhibition of human OVCAR4 cells assessed as cell growth at 10 uM relative to untreated control; type: functional; details: read-out: Activity
Method in brief: (§3)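 First stage of the NCI DTP 60 human tumour cell-line screen. Cells were exposed to a single dose of 10 µM. Output is reported as growth % relative to control.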

[6] = test system: HCT-15; experiment: Growth inhibition of human HCT15 cells assessed as cell growth at 10 uM relative to untreated control; type: functional; details: read-out: Activity; method in brief: as §2
[7] = Cytotoxicity against human GM00637 cells assessed as reduction in mean cell viability after 72 hrs by MTT assay; type: cell-based; details: GM00637, 72 h
Method in brief: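 SV40-transformed normal skin fibroblasts (GM00637) in MEM Eagle–Earle BSS with 15% heat-inactivated FBS, 2 mM L-glutamine, 2× amino acids and vitamins. Seeded at 10,000 cells/well and left 24 h to adhere. Ethanol-delivered compound (1% final) for 72 h at 37 °C, 5% CO₂. MTT formazan in DMSO read at 550/690 nm. Viability relative to vehicle; IC₅₀ by nonlinear regression.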

[8] = test system: IGROV-1; experiment: Growth inhibition of human IGROV1 cells assessed as cell growth at 10 uM relative to untreated control; type: functional; details: read-out: Activity; method in brief: as §2
[9] = test system: MCF7; experiment: Growth inhibition of human MCF7 cells assessed as cell growth at 10 uM relative to untreated control; type: functional; details: read-out: Activity; method in brief: as §3
[10] = test system: HOP-62; experiment: Growth inhibition of human HOP62 cells assessed as cell growth at 10 uM relative to untreated control; type: functional; details: read-out: Activity; method in brief: as §2
[11] = test system: CAKI-1; experiment: Growth inhibition of human Caki1 cells assessed as cell growth at 10 uM relative to untreated control; type: functional; details: read-out: Activity; method in brief: as §2
[12] = test system: DU-145; experiment: Growth inhibition of human DU145 cells assessed as cell growth at 10 uM relative to untreated control; type: functional; details: read-out: Activity; method in brief: as §2
[13] = test system: OVCAR-8; experiment: Growth inhibition of human OVCAR8 cells assessed as cell growth at 10 uM relative to untreated control; type: functional; details: read-out: Activity; method in brief: as §3
[14] = test system: KM12; experiment: Growth inhibition of human KM12 cells assessed as cell growth at 10 uM relative to untreated control; type: functional; details: read-out: Activity; method in brief: as §2
[15] = test system: OVCAR-3; experiment: Growth inhibition of human OVCAR3 cells assessed as cell growth at 10 uM relative to untreated control; type: functional; details: read-out: Activity; method in brief: as §3
[16] = test system: NCI/ADR-RES; experiment: Growth inhibition of human NCI/ADR-RES cells assessed as cell growth at 10 uM relative to untreated control; type: functional; details: read-out: Activity; method in brief: as §3
[17] = test system: SN12C; experiment: Growth inhibition of human SN12C cells assessed as cell growth at 10 uM relative to untreated control; type: functional; details: read-out: Activity; method in brief: as §1
[18] = test system: SK-MEL-28; experiment: Growth inhibition of human SK-MEL-28 cells assessed as cell growth at 10 uM relative to untreated control; type: functional; details: read-out: Activity; method in brief: as §3

Structure (SMILES): O=C1c2nc3n(c2C(=O)c2nc4n(c21)CCCC4)CCCC3
- IC50 [1]: 1.67 µM
- growth at 10 µM [2]: 101%
- growth at 10 µM [3]: 96.8%
- growth at 10 µM [4]: 111%
- growth at 10 µM [5]: 100%
- growth at 10 µM [6]: 103%
- IC50 [7]: > 5 µM
- growth at 10 µM [8]: 107%
- growth at 10 µM [9]: 101%
- growth at 10 µM [10]: 112%
- growth at 10 µM [11]: 90.7%
- growth at 10 µM [12]: 101%
- growth at 10 µM [13]: 103%
- growth at 10 µM [14]: 92.1%
- growth at 10 µM [15]: 97%
- growth at 10 µM [16]: 103%
- growth at 10 µM [17]: 99.6%
- growth at 10 µM [18]: 118%
